In one assay the test system is NCI-H460. As to the kind of experiment: Compound was evaluated for its in vitro activity in human solid tumor cell line H-460 measured in a [3H]thymidine incorporation assay. Format: functional, cell-based. The conditions noted are these: NCI-H460, 72 h. Put shortly:
(§1)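 Cell lines adapted to RPMI medium, exposed to compound for 72 h at 37 °C under 5% CO2. Methyl-[3H]-thymidine (0.5 μCi) added for the final 16 h, then incorporation measured. Antiproliferative IC50 (μM) reported.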

Another assay concerns SF-268. The assay is described as follows: Compound was evaluated for its in vitro activity in human solid tumor cell line SF-268 measured in a [3H]thymidine incorporation assay. Format: functional, cell-based. The settings on record: SF-268, 72 h. Put shortly:
as §1
A general note: Dividing cells build labelled thymidine or BrdU into new DNA.

The next assay has as its system MCF7. As to the kind of experiment: Compound was evaluated for its in vitro activity in human solid tumor cell line MCF-7 measured in a [3H]thymidine incorporation assay. In kind it is functional, cell-based. The conditions noted are these: MCF7, 72 h. Put shortly:
as §1

Another assay has as its system MRC5. The assay is described as follows: Cytotoxicity of compound was evaluated against MRC-5 cell line. In kind it is functional. The settings on record: Homo sapiens.

The structures appear in SMILES notation.

Broadly, the IC50 is the concentration that inhibits the measured activity by half. High values mean weaker potency, low ones greater potency. For `Nc1nc(N)c2ncn(C[C@@H]3CC[C@@H](P(=O)(O)O)O3)c2n1`, the IC50 was 57 µM in the assay with NCI-H460, > 100 µM with SF-268 and 52 µM in the assay with MCF7.

For the compound `Nc1nc(O)c2ncn(C[C@H]3O[C@H](P(=O)(O)O)C[C@@H]3O)c2n1`, the IC50 in the assay with NCI-H460 was found to be 30 µM; with SF-268, 13 µM; in the assay on MCF7 it was 53 µM.

Regarding `CO[C@H]1C[C@H](P(=O)(O)O)O[C@@H]1Cn1cnc2c(O)nc(N)nc21`, the IC50 in the assay with NCI-H460 turned out to be 7.6 µM; in the assay with SF-268, 2.4 µM; with MCF7 it was 5.6 µM.

For `Nc1nc(O)c2ncn(C[C@H]3O[C@@H](P(=O)(O)O)[C@H](O)[C@@H]3O)c2n1`, the IC50 in the assay with NCI-H460, with SF-268 and in the assay with MCF7 was > 100 µM in each case.

For `Nc1nc(O)c2ncn(C[C@H]3O[C@@H](P(=O)(O)O)C[C@@H]3F)c2n1`, the IC50 is 44 µM with NCI-H460, > 100 µM in the assay with SF-268 and > 100 µM in the assay with MCF7.

As a reminder, the CC50 is the concentration that lowers cell viability or growth by half. High values mean better tolerance by the cells, low ones harm at low concentration. On to `Nc1nc(O)c2ncn(C[C@@H]3CC[C@H](P(=O)(O)O)O3)c2n1`, for which the CC50 in the assay on MRC5 is > 10 µg/mL. Besides, the IC50 is 40 µM in the assay on NCI-H460, > 100 µM with SF-268 and 67 µM in the assay on MCF7.

`N.Nc1nc(O)c2ncn(C[C@@H]3CC[C@@H](P(=O)(O)O)O3)c2n1` returned a CC50 in the assay with MRC5 of 28 µg/mL. Also, the IC50 is 64 µM with NCI-H460, > 100 µM with SF-268 and > 100 µM with MCF7.

Take `Nc1nc(NC2CC2)c2ncn(C[C@H]3O[C@@H](P(=O)(O)O)C[C@@H]3O)c2n1`: the IC50 was determined as 20 µM with NCI-H460, 28 µM in the assay with SF-268 and 48 µM with MCF7.

Regarding `Nc1nc(NC2CC2)c2ncn(C[C@@H]3CC[C@@H](P(=O)(O)O)O3)c2n1`, the IC50 with NCI-H460, in the assay on SF-268 and with MCF7 was > 100 µM in each case.

Regarding `Nc1nc(O)c2ncn(C[C@H]3O[C@@H](P(=O)(O)O)C[C@@H]3O)c2n1`, the IC50 with NCI-H460 turned out to be 0.53 µM; in the assay on SF-268 it was 0.14 µM; in the assay with MCF7, 0.67 µM.

Take `Nc1nc(N)c2ncn(C[C@H]3O[C@@H](P(=O)(O)O)C[C@@H]3O)c2n1`: the IC50 in the assay with NCI-H460 was 0.71 µM; with SF-268, 1.2 µM; in the assay with MCF7, 1.4 µM.

Regarding `Nc1nc(O)c2ncn(C[C@H]3O[C@@H](P(=O)(O)O)C[C@H]3F)c2n1`, the IC50 in the assay with NCI-H460 is 7.1 µM; in the assay on SF-268, 44 µM; with MCF7, > 12 µM.
